Screening results from PubChem.
This is a sample that favours compounds with a hit; in the whole collection about 2.1% have one here.
STAT1 blocker = reduces IFN-gamma driven STAT1 reporter signal. NIH 3T3 STAT1-luciferase reporter, luminescence. inhibition, % at 5.5 µM. hit rate 0.35% among 200,000;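 active = inhibition above a set limit, the mean inhibition across all tested compounds plus 3 SD, cut at about 34% in these data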;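 note: 0% = IFN-gamma with DMSO and 100% = IFN-gamma with 300 µM nifuroxazide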
TNF necrop inh = TNF-alpha cell death inhibition in Jurkat FADD-/- cells; activation (protection from cell death), % at 10 µM; hit rate 0.068% among 220,000; Jurkat FADD-/- TNF necroptosis rescue, ATP luminescence, 24 h; 0 = TNF only, 100 = no-TNF cells;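 active = activation, meaning protection from cell death, of at least 50% relative to plate controls; inactive = activation below 50%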;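 note: necroptosis triggered by 40 ng/mL TNF-alpha added together with compound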
STAT3 activator = activators of IL-6 induced STAT3 signaling; U3A cells, IL-6 STAT3-luciferase reporter, luminescence; 100% = signal with IL-6 EC80 alone; activation (% of control), % at 5.6 µM; hit rate 0.91% among 190,000; AID 871;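 active = activation above the screen-wide mean of compound activation plus 3 SD, cut at about 130% in these data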;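 note: 0% = background luminescence of wells with medium and substrate only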
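System – human U3A cells carrying STAT3-luciferase construct · Probe or stimulus – Interleukin-6, 33 ng/mL · Schedule – compound 1 h, then IL-6 6 h at 37 °C · Signal – luminescence from STAT3-driven luciferase reporter · Evaluation – percent of IL-6-only median luminescence · Benchmarks – IL-6-only high control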
STAT3 blocker = inhibitors of IL-6 induced STAT3 signaling; inhibition, % at 5.5 µM; AID 862; U3A cells, IL-6 STAT3-luciferase reporter, luminescence; host cell line lacks STAT1; hit rate 0.89% among 190,000;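 active = inhibition above the mean inhibition across all screened compounds plus 3 SD, cut at about 44% in these data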;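 note: 0% = DMSO only wells and 100% = 100 µM nifuroxazide control wells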
L929 necroptosis = blocks zVAD induced death of L929 cells | L929 zVAD necroptosis rescue, ATP luminescence, 24 h; with zVAD 60 µM | viability rescue, % at 10 µM | hit rate 0.38% among 220,000 | AID 1377;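 active = activation, scaled between plate controls, above about 75%, limit read from the data; inactive = activation under that limit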;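 note: 0% = zVAD with DMSO and 100% = DMSO alone without zVAD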
The depositor's hits bear a star; x = no result given.

SMILES	STAT1 blocker	TNF necrop inh	STAT3 activator	STAT3 blocker	L929 necroptosis
COc1ccc(C(=O)O/N=C(\N)c2ccccc2)c(OC)c1	34*	-2	38	76*	1
Cc1ccc(S(=O)(=O)N2CCC(CN3C(=O)c4cccc5cccc(c45)C3=O)CC2)cc1	1	-7	186*	-108	0
O=C1N2CCCc3cccc(c32)C12Nc1ccccc1S2 (centres undefined)	1	-2	135*	-35	0
CC(=O)c1c(C)[nH]c(C(=O)Nc2nc(C)cs2)c1C	70*	0	30	85*	8
CC(C)c1ccc(-c2nnn(CCC(=O)O)n2)cc1	48*	0	39	78*	1
Cc1nc2nc(SCC(N)=O)[nH]c2cc1Br	-2	-3	91	16	0
Cc1ccccc1-n1c(C)nnc1SCc1nc2ccccc2s1	-35	-1	142*	-44	-1
COc1cccc(-c2noc(-c3ccc(Cl)nc3)n2)c1	-58	2	144*	-35	1
CN(C)CCCNc1cc(C(C)(C)C)nc2c(-c3ccc(Cl)cc3)cnn12	x	-27	x	x	6
O=C(NC(=S)Nc1nc2ccc(F)cc2s1)c1ccco1	-32	0	157*	-69	-2
O=C(NCCc1ccccc1)c1nc2c(nnn2Cc2ccccc2Cl)c(=O)[nH]1	-7	-4	133*	-38	0
COCCn1c(SCC(=O)NCCc2ccc(OC)c(OC)c2)nc2c([nH]c3ccccc32)c1=O	11	1	135*	-38	-1
CCN(CC)c1ccc2cc(-c3nc4ccccc4n3C)c(=O)oc2c1	-40	-10	145*	-44	-1
CCCCNC(=O)c1onc(CSc2ccccc2CC)c1C(=O)O	3	0	7	120*	1
Cc1cc(C2=NNC(=NC3CC3)SC2)c(C)n1-c1ccccc1F	89*	-1	14	102*	0
O=c1[nH]c(SCc2nc3c(cnn3-c3ccccc3)c(=O)[nH]2)nc2ccccc12	-16	-14	160*	-68	0
Cc1ccc(NC(=O)c2noc3c2CCc2ccccc2-3)cc1	-33	2	114	-9	0
c1ccc(OCCSc2nnc3sc4ccccc4n23)cc1	50*	-4	31	87*	0
c1cncc(-c2nc(NCc3ccco3)c3ccccc3n2)c1	-4	0	125	-26	1
COc1ccccc1-c1nn2c(C3COc4ccccc4O3)nnc2s1 (centres undefined)	-2	0	133*	-36	0
NC(=O)CCCc1nc(-c2ccccc2Cl)no1	-7	-1	104	-1	0
O=C(Nc1ccc(N2CCOCC2)cc1)c1cnsn1	44*	1	31	87*	1
Clc1ccc(Br)cc1-c1nc(-c2cccnc2)no1	-6	0	141*	-43	0
O=C(NCCN1C(=O)C2C3C=CC(C3)C2C1=O)Nc1cccnc1 (centres undefined)	1	0	101	8	0
Cc1nc(-c2ccccc2)sc1-c1ccnn1C	-46	-1	89	16	1
SMILES	STAT1 blocker	TNF necrop inh	STAT3 activator	STAT3 blocker	L929 necroptosis
COc1ccc2nc(NC(=O)CCn3cccc3)sc2c1	-16	6	88	14	92*
O=C(COc1ccc(C2SCCS2)cc1)NNC(=O)C(Cl)Cl	x	1	x	x	1
CC(C)c1ccc(S(=O)(=O)/N=C2/C=CC(=O)c3ccccc32)cc1	7	-5	135*	-33	1
COc1ccc(C(C)(C)C)cc1NC(=O)CNc1cccc2ccccc12	3	3	136*	-40	1
COc1ccc(-n2nnnc2S(=O)(=O)CC(=O)N2CCCCC2)cc1	36*	-16	82	29	79*
CCN(CC)c1ccc(/C=N/N2CCN(Cc3cccc4ccccc34)CC2)c(O)c1	1	-1	103	1	0
O=c1nc(NCc2ccccc2Cl)cn[nH]1	1	-1	96	6	0
CC12CCC(=O)N1C(C(=O)OCC(=O)Nc1ccc(S(N)(=O)=O)cc1)CS2 (centres undefined)	-4	1	84	23	0
c1ccc(Cc2nn3c(C4COc5ccccc5O4)nnc3s2)cc1 (centres undefined)	-5	-1	135*	-41	0
CC(=O)c1ccc(NC(=O)CSc2nnc(Cn3cnc4ccccc43)o2)cc1	10	0	101	7	1
CCC(C)(C)n1nnnc1C(c1cc2ccc(OC)cc2[nH]c1=O)N1CCCCC1 (centres undefined)	0	2	101	5	1
Cc1cc(/C=N/n2cnnc2)c(C)n1-c1ccc(OCc2ccc(Cl)cc2Cl)cc1	40*	-7	51	61*	1
CCc1ccc(OCC(=O)Nc2ccc(N3CCN(S(C)(=O)=O)CC3)cc2)cc1	1	0	98	8	-1
NS(=O)(=O)c1ccc(CNC(=O)c2csc3c2CCCC3)cc1	-4	1	98	9	9
c1ccc(Cc2nnc3n2CCCCC3)cc1	-3	1	109	-7	0
O=C(NCCCN1CCOCC1)c1cc(-c2cccs2)on1	-21	-8	120	-21	26
O=C(Nc1nc2cc3c(cc2s1)OCO3)C1=COCCO1	49*	-14	26	86*	x
COc1ccc(OC)c(Nc2nc(-c3ccccc3O)nc3ccccc23)c1	-7	1	93	15	4
CC(NC(=O)Nc1nnc(C(F)(F)F)s1)(C(F)(F)F)C(F)(F)F	62*	-12	31	82*	21
O=C(/C=C/c1ccccc1)Nc1ccc2c(c1)OCCO2	42*	0	35	79*	36
O=C(Nc1ccccc1)Nc1cccc2ccccc12	x	0	x	x	1
Brc1cccc(Cn2c(-c3cncs3)nc3ccccc32)c1	-2	-3	104	0	0
Oc1ccc(Cl)cc1-c1cc(-c2ccco2)[nH]n1	-12	-8	134*	-39	0
O=C1NN=COc2ccccc21	3	0	133*	-28	0
Cc1c(Cl)cccc1NC(=O)C1CCCCC1	1	0	99	7	17
SMILES	STAT1 blocker	TNF necrop inh	STAT3 activator	STAT3 blocker	L929 necroptosis
CCCN1C=CC(=C2C(=O)c3ccccc3C2=O)C=C1	92*	-6	9	113*	39
Cc1ccc(N=Nc2c(C)[nH]n(C(N)=S)c2=O)cc1	-41	-1	126	-30	1
CCN(CC)C(=O)Oc1ccnc2cc(Cl)ccc12	6	-1	95	10	-1
Cc1csc(SCC(=O)NC(=O)NC2CCCC2)n1	-5	56*	94	10	3
O=C(COc1ccc(Br)cc1)Nc1ccc(Cc2ccncc2)cc1	-1	-2	84	25	3
COc1ccc2nc(N=Nc3ccc(N(C)C)cc3)sc2c1	53*	-17	66	44*	-1
